Assay results: PMC3219927 (Nature medicine, 2011)
Ends that are not written are not given here.

Key:
[1] = system: meningeal blood flow (dura mater); assay: Laser Doppler flowmetry of meningeal blood flow; type: in vivo, rat
[2] = system: ddC-induced tactile hypersensitivity; assay: ddC-induced neuropathic pain, paw withdrawal threshold; type: in vivo, rat; conditions: single ddC injection
[3] = system: interaction between tubulin and CRMP-2; assay: Co-immunoprecipitation with CRMP-2 antibody from spinal cord lysates, tubulin; type: binding
[4] = system: cytosolic loop 1 (L1) of CaV2.2; assay: Surface plasmon resonance, immobilized L1; type: binding; conditions: 1/3/5 μM; dissociation monitored for 4 min
Summary of the method: (§1)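 Test peptide or scrambled control peptide injected at 1, 3 and 5 μM over immobilized CaV2.2 L1 or Ct-dis. Binding was recorded as sensorgrams in resonance units, with dissociation followed for 4 min.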

[5] = system: distal C-terminus (Ct-dis) of CaV2.2; assay: Surface plasmon resonance, immobilized Ct-dis; type: binding; conditions: 1/3/5 μM; dissociation monitored for 4 min
Summary of the method: as §1

[6] = system: interaction between CRMP-2 and L1 of CaV2.2; assay: In vitro binding; conditions: L1-GST, peptide 10 μM
Summary of the method: (§2)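 GST fusions of the CaV2.2 loop 1 (L1) or distal C-terminus (Ct-dis) incubated in vitro with CRMP-2 alongside test peptide or scrambled control peptide, each at 10 μM. CRMP-2 retained on the fusion proteins was detected by immunoblot with a CRMP-2 antibody.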

[7] = system: interaction between CRMP-2 and Ct-dis of CaV2.2; assay: In vitro binding; conditions: Ct-dis-GST, peptide 10 μM
Summary of the method: as §2

[8] = system: CaV2.2; assay: CaV2.2 surface localisation; type: cell-based; conditions: CAD neuronal cell line, co-expression of CaV2.2 with CBD3 (fused to GFP)
[9] = system: hippocampal neurons; assay: Depolarization-induced calcium influx, hippocampal neurons; type: cell-based; conditions: plasmid expression
[10] = system: dorsal root ganglion (DRG) neurons; assay: Depolarization-induced calcium influx, DRG neurons; type: cell-based; conditions: plasmid expression
[11] = system: N-type Ca^2+ channels; type: cell-based; conditions: DRGs, Fura-2 imaging
[12] = system: neurons; conditions: not told
[13] = system: neurons; assay: Cell permeation / entry into neurons; conditions: in vitro, ex vivo and in vivo
[14] = system: formalin-induced edema; assay: Formalin-induced paw edema; type: in vivo, rat; conditions: formalin 2.5%, compared to saline; 1 h after injection

Compound: COc1cc(CNC(=O)CCCC/C=C/C(C)C)ccc1O [Capsaicin, capsaicin]
- Meningeal blood flow response to capsaicin alone ([1]; nasally administered capsaicin, 100 nM): rapid and robust increase in meningeal blood flow

Compound: Nc1ccn([C@H]2CC[C@@H](CO)O2)c(=O)n1 [ddC, 2',3'-dideoxycytidine]
- PWT after ddC [2]: exhibited a decrease in PWT

Compound: CBD3 (ARSRLAELRGVPRGL)
- Effect on interaction between tubulin and CRMP-2 [3]: did not affect the interaction between tubulin and CRMP-2
- Binding to immobilized L1 [4]: bound to immobilized L1 and Ct-dis proteins
- Binding to immobilized Ct-dis [5]: bound to immobilized L1 and Ct-dis proteins
- Ability of L1 to pull down CRMP-2 [6]: dramatic reduction in ability of L1 or Ct-dis proteins to pull down CRMP-2
- Ability of Ct-dis to pull down CRMP-2 [7]: dramatic reduction in ability of L1 or Ct-dis proteins to pull down CRMP-2
- CaV2.2 localisation on co-expression [8]: almost complete retention of the channel in cytoplasmic aggregates
- Depolarization-induced calcium influx [9]: reduced depolarization-induced calcium influx
- Depolarization-induced calcium influx [10]: reduced depolarization-induced calcium influx
- K+-evoked Ca2+ influx, channel selectivity [11]: reduced K^+-evoked Ca^2+ influx selectively through N-type Ca^2+ channels
- Cell permeability / entry into neurons [12]: not cell permeant
- Passage into cells, time [13]: conjugation of CBD3 to HIV-1 TAT facilitated its passage into cells in vitro, ex vivo and in vivo within minutes

Compound: CGRP8-37: CGRP antagonist (VTHRLAGLLSRSGGVVKNNFVPTNVGSKAF; ends and bridges not checked; UniProt P06881 90-119, looked up, fragment)
- Dependence of capsaicin-induced blood flow changes on CGRP ([1]; prior dural administration of CGRP antagonist): could be blocked by prior dural administration of the CGRP antagonist, CGRP8-37

Compound: Formalin
- Change in paw thickness [14]: 4 fold
